Reference: ChEMBL document CHEMBL4373710, “DNA Structural Alteration Leading to Antibacterial Properties of 6-Nitroquinoxaline Derivatives” (J Med Chem, 2019)
In brackets after ≈: the same amount, converted by molar mass. Activity calls are given as the source filed them. The rule behind the calls is not given here.

Legend:
Escherichia coli [1] = assay: Disruption of membrane integrity in Escherichia coli assessed as increase in extracellular ALK level at 3.5 to 5 uM measured after 2 hrs by PLP substrate based assay
Staphylococcus aureus [2] = assay: Induction of morphological changes in Staphylococcus aureus assessed as unchanged population at 3.5 uM measured after 2 hrs by flow cytometric analysis (reference value: 90.4%); type: functional
[3] = system: Poly(dG-dC)oligonucleotide; assay: Binding affinity to poly(dG-dC) DNA (unknown origin) assessed as appearance of induced CD by circular dichroism method; type: nucleic-acid assay
Outline: (§1)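 Poly(dA-dT)·poly(dA-dT) or poly(dG-dC)·poly(dG-dC) held at 10 µM. Titrated with compound from 20 to 60 µM and followed by circular dichroism for change in the B-DNA band and appearance of induced CD.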

[4] = system: Poly(dA-dT)oligonucleotide; assay: Binding affinity to poly(dA-dT) DNA (unknown origin) assessed as appearance of induced CD up to 6:1 compound to DNA ratio by circular dichroism method; type: nucleic-acid assay
Outline: as §1

Pseudomonas aeruginosa = assay: Antibacterial activity against Pseudomonas aeruginosa MTCC1688 by broth microdilution assay; type: functional
Outline: (§2)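 Broth microdilution per CLSI; 5×10^5 cfu/mL bacteria in LB broth; compounds from DMSO stocks, final DMSO under 0.6%, with DMSO control. Plates incubated at the strain's recommended growth temperature and time; growth read as OD600.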

Staphylococcus aureus [5] = assay: Disruption of cell membrane in Staphylococcus aureus assessed as accumulation of propidium iodide negative cells at 5 uM by flow cytometric analysis (reference value: 98.2%); type: functional
Staphylococcus aureus [6] = assay: Induction of morphological changes in Staphylococcus aureus assessed as increase in changed population measured after 2 hrs by flow cytometric analysis; type: functional, organism-based
[7] = system: Pseudarthrobacter chlorophenolicus; assay: Binding affinity to Arthrobacter chlorophenolicus DNA assessed as change in B-DNA structure by circular dichroism method
Outline: (§3)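 Genomic DNA isolated from overnight cultures of each strain. Titrated with compound from 15 to 60 µM in a 10 mm quartz cuvette. CD spectra recorded from 230 to 500 nm at 100 nm/min; ellipticity followed at 320 nm.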

Staphylococcus aureus [8] = assay: Induction of morphological changes in Staphylococcus aureus assessed as unchanged population at 5 uM measured after 2 hrs by flow cytometric analysis (reference value: 90.4%); type: functional
DNA [9] = assay: Binding affinity to Escherichia coli pBR322 DNA assessed as transition of local to global DNA at 2:1 to 3:1 compound to DNA ratio by atomic force microscopic analysis; type: nucleic-acid assay
Outline: (§4)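 Supercoiled pBR322 plasmid treated with compound at [compound]:[DNA bp] ratios of 0.5:1, 1:1, 1.5:1, 2:1 and 3:1. Imaged by atomic force microscopy, with DNA height measured and compared against untreated plasmid.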

[10] = system: Staphylococcus epidermidis; assay: Antibacterial activity against Staphylococcus epidermidis MTCC3615 by broth microdilution assay; type: functional
Outline: as §2

Escherichia coli [11] = assay: Antibacterial activity against Escherichia coli MTCC1916 by broth microdilution assay; type: functional
Outline: as §2

Calf thymus DNA [12] = assay: Binding affinity to calf thymus DNA assessed as appearance of induced CD at […] by circular dichroism method; type: nucleic-acid assay; conditions: Bos taurus
Staphylococcus aureus [13] = assay: Disruption of cell membrane in Staphylococcus aureus assessed as accumulation of propidium iodide positive cells at 3.5 uM by flow cytometric analysis (reference value: 1.7%); type: functional
Staphylococcus aureus [14] = assay: Disruption of cell membrane in Staphylococcus aureus assessed as accumulation of propidium iodide negative cells at 3.5 uM by flow cytometric analysis (reference value: 98.2%); type: functional
[15] = system: Poly(dG-dC)oligonucleotide; assay: Binding affinity to poly(dG-dC) DNA (unknown origin) assessed as change in B-DNA structure by circular dichroism method; type: nucleic-acid assay
Outline: as §1

Staphylococcus aureus [16] = assay: Inhibition of DNA synthesis in Staphylococcus aureus at 3.5 uM measured after 1 hr by BrdU incorporation assay; type: functional, organism-based
Outline: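 Log-phase S. aureus (10^5–10^6 CFU/mL) exposed to 3.5 µM for 1 h at 37°C, then BrdU pulse for 30 min; fixed in paraformaldehyde, permeabilised (Triton X-100/lysostaphin), DNA denatured in 2N HCl, stained with FITC anti-BrdU antibody, confocal imaging.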

Calf thymus DNA [17] = assay: Binding affinity to calf thymus DNA assessed as change in B-DNA structure at 265 nm by circular dichroism method; type: nucleic-acid assay; conditions: Bos taurus
Staphylococcus aureus [18] = assay: Induction of morphological changes in Staphylococcus aureus at 3.5 uM measured after 6 hrs by acridine orange dye based confocal laser scanning fluorescence microscopic analysis; type: functional, organism-based
Outline: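 S. aureus with 3.5 µM for 6 h at 37°C; fixed in paraformaldehyde, permeabilised with 0.2% Triton X-100 and lysostaphin 0.05 mg/mL; stained with acridine orange 3 µM for 5 min at 37°C; confocal imaging at 60X.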

Staphylococcus aureus [19] = assay: Induction of morphological changes in Staphylococcus aureus assessed as unchanged population at 7.5 uM measured after 2 hrs by flow cytometric analysis (reference value: 90.4%); type: functional
DNA [20] = assay: Binding affinity to Staphylococcus aureus DNA assessed as induction of structural changes by EtBr staining based agarose gel shift assay; type: nucleic-acid assay
Outline: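 S. aureus genomic DNA incubated with compound at stated [compound]:[DNA bp] ratios, 16 h at 37 °C, in NaP buffer pH 7 with 10 mM NaCl. Run on agarose gel, stained with EtBr (1 µg/mL) and classed as supercoiled, structurally altered or condensed.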

Staphylococcus aureus [21] = assay: Induction of DNA fragmentation in Staphylococcus aureus at 3.5 uM by EtBr staining based confocal laser scanning fluorescence microscopic analysis; type: functional, organism-based
[22] = Antibacterial activity against Arthrobacter chlorophenolicus A6MTCC3706 by broth microdilution assay; type: functional; conditions: Pseudarthrobacter chlorophenolicus
Outline: as §2

DNA [23] = assay: Binding affinity to Staphylococcus aureus DNA assessed as transition of local to global DNA at 1:1 to 3:1 compound to DNA ratio by atomic force microscopic analysis; type: nucleic-acid assay
Outline: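 Isolated S. aureus genomic DNA (2.8 Mbp) treated with compound at increasing [compound]:[DNA bp] ratios, up to 3:1. Imaged by atomic force microscopy against untreated DNA.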

Staphylococcus aureus [24] = assay: Inhibition of DNA synthesis in Staphylococcus aureus assessed as reduction in [3H]-thymidine incorporation at 3.5 to 5 uM measured after 30 mins by scintillation counting analysis; type: functional, organism-based
Outline: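 Log-phase S. aureus (10^5–10^6 CFU/mL) incubated with 3.5 or 5 µM, then pulsed 30 min with 3H-thymidine (1 µCi/well); cells harvested and counted by liquid scintillation. 5-fluorouracil (2 µM) as positive control.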

Staphylococcus aureus [25] = assay: Induction of morphological changes in Staphylococcus aureus assessed as cell aggregation at 3.5 to 5 uM by atomic force microscopic analysis; type: functional, organism-based
DNA [26] = assay: Binding affinity to Escherichia coli pBR322 DNA assessed as height of DNA at 0.5:1 to 3:1 compound to DNA ratio by atomic force microscopic analysis; type: nucleic-acid assay
Outline: as §4

Staphylococcus aureus [27] = assay: Induction of morphological changes in Staphylococcus aureus assessed as changed population at 3.5 uM measured after 2 hrs by flow cytometric analysis (reference value: 5.71%); type: functional
[28] = system: Poly(dA-dT)oligonucleotide; assay: Binding affinity to poly(dA-dT) DNA (unknown origin) assessed as change in B-DNA structure up to 6:1 compound to DNA ratio by circular dichroism method; type: nucleic-acid assay
Outline: as §1

DNA [29] = assay: Binding affinity to Staphylococcus aureus DNA assessed as change in B-DNA structure by circular dichroism method; type: nucleic-acid assay
Outline: as §3

CN(C)CCCNc1nc2cc([N+](=O)[O-])ccc2nc1NCc1ccc(C(F)(F)F)cc1
Activity (Escherichia coli [1]): Active | Activity (Staphylococcus aureus [2]): 86.3% | Activity [3]: Dose-dependent effect | Activity [4]: inactive | MIC (Pseudomonas aeruginosa): 6.73 µg/mL (≈ 15 µM) | Activity (Staphylococcus aureus [5]): 79% | Activity (Staphylococcus aureus [6]): Dose-dependent effect | Activity [7]: Dose-dependent effect | Activity (Staphylococcus aureus [8]): 82.4% | Activity (DNA [9]): Active | MIC [10]: 2.24 µg/mL (≈ 4.99 µM) | MIC (Escherichia coli [11]): 3.36 µg/mL (≈ 7.49 µM) | Activity (Calf thymus DNA [12]): Dose-dependent effect | Activity (Staphylococcus aureus [13]): 7.96% | Activity (Staphylococcus aureus [14]): 91.6% | Activity [15]: Dose-dependent effect | inhibition (Staphylococcus aureus [16]): Active | Activity (Calf thymus DNA [17]): Dose-dependent effect | Activity (Staphylococcus aureus [18]): Active | Activity (Staphylococcus aureus [19]): 81% | Activity (DNA [20]): Dose-dependent effect | Activity (Staphylococcus aureus [21]): Active | MIC [22]: 0.897 µg/mL (≈ 2 µM) | Activity (DNA [23]): Active | inhibition (Staphylococcus aureus [24]): Active | Activity (Staphylococcus aureus [25]): Active | Activity (DNA [26]): 0.32 to 1.3 nm | Activity (Staphylococcus aureus [27]): 10.2% | Activity [28]: inactive | Activity (DNA [29]): Dose-dependent effect
